In ChEMBL document CHEMBL1151890, “Synthesis and SAR of amino acid-derived heterocyclic progesterone receptor full and partial agonists” (Bioorg Med Chem Lett, 2009):

Experiments:
Format in all cases: ADME, organism-based
[1] = Cmax in rat at 2 mg/kg, po; parameters: dose 2 mg/kg, route oral; details: in vivo
How it was run: (§1)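 Rats were dosed both intravenously and orally, at 1.1 or 1.2 mg/kg iv and 2.0 or 2.3 mg/kg po. Plasma parameters were derived from these dosings. Values are means of three experiments with standard deviation.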

[2] = AUC (0 to t) in rat at 2 mg/kg, po; parameters: dose 2 mg/kg, route oral; details: plasma; how it was run: as §1
[3] = Half life in rat at 2 mg/kg, po; parameters: dose 2 mg/kg, route oral; details: in vivo; how it was run: as §1
[4] = Oral bioavailability in rat at 2 mg/kg; details: in vivo; how it was run: as §1

Compound `CC(C)CC(c1nnnn1C)N(CC(C)C)c1ccc(C#N)c(Cl)c1` (centres undefined) has a Cmax [1] of 146 ng/mL, an AUC(0-t) [2] of 572 ng·h/mL and a half-life [3] of 8.9 h. For the same compound, the bioavailability [4] was 100%.
